Assay results from ChEMBL document CHEMBL1158025, “Antimalarial activity of macrocyclic trichothecenes isolated from the fungus Myrothecium verrucaria” (J Nat Prod, 1999).
Converted amounts (≈) assume the structure as drawn.

What was measured:
KB [1] = assay: Cytotoxicity against human KB cells; assay type: functional, cell-based
[2] = Cytotoxicity against human BC1 cells; assay type: functional, cell-based
Plasmodium falciparum = assay: Antimalarial activity against Plasmodium falciparum K1 by [3H]hypoxanthine uptake; assay type: functional, organism-based
Outline: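 P. falciparum K1 (multidrug-resistant) asexual erythrocytic stages were kept in continuous in vitro culture. Activity was measured by a microculture radioisotope method. EC50 is the concentration giving 50% reduction in parasite growth, read as in vitro [3H]hypoxanthine uptake.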

Vero [3] = assay: Cytotoxicity against african green monkey Vero cells; assay type: functional, cell-based, Chlorocebus sabaeus
[4] = Cytotoxicity against human BC1 cells at 20 ug/mL; assay type: functional
KB [5] = assay: Cytotoxicity against human KB cells at 20 ug/mL; assay type: functional
Vero [6] = assay: Cytotoxicity against african green monkey Vero cells at 20 ug/mL; assay type: functional; details: Chlorocebus sabaeus

| Structure (SMILES) | EC50 (KB [1]) [ng/mL] | EC50 [2] [ng/mL] | EC50 (Plasmodium falciparum) [ng/mL] | EC50 (Vero [3]) [ng/mL] | inhibition at 20 µg/mL [4] [%] | inhibition at 20 µg/mL (KB [5]) [%] | inhibition at 20 µg/mL (Vero [6]) [%] |
| --- | --- | --- | --- | --- | --- | --- | --- |
| CC1=C[C@H]2O[C@@H]3C[C@H]4OC(=O)/C=C\C=C\C(=O)OCC[C@@H](C)[C@H](O)C(=O)OC[C@@]2(CC1)[C@]4(C)[C@]31CO1 [VERRUCARIN A] | 1.2 (≈ 2.39 nM) | 4.2 (≈ 8.36 nM) | 0.9 (≈ 1.79 nM) | 1.1 (≈ 2.19 nM) |  |  |  |
| CC1=C[C@H]2O[C@@H]3C[C@H]4OC(=O)/C=C\C=C\[C@H]([C@@H](C)O)OCC[C@@H](C)[C@H](O)C(=O)OC[C@@]2(CC1)[C@]4(C)[C@]31CO1 [RORIDIN A] | 1 (≈ 1.88 nM) | 5 (≈ 9.39 nM) | 0.31 (≈ 0.582 nM) | 1.7 (≈ 3.19 nM) |  |  |  |
| CC(=O)O[C@H](C)[C@H]1/C=C/C=C\C(=O)O[C@@H]2C[C@H]3O[C@@H]4C=C(C)CC[C@]4(COC(=O)/C=C(\C)CCO1)[C@]2(C)[C@]31CO1 [RORIDIN E ACETATE] | 14 | 15 | 0.06 | 4.1 |  |  |  |
| CC1=C[C@H]2O[C@@H]3C[C@H]4OC(=O)/C=C\C=C\C(=O)OCC/C(C)=C/C(=O)OC[C@@]2(CC1)[C@]4(C)[C@]31CO1 [VERRUCARIN J] | 3.9 (≈ 8.05 nM) | 14 (≈ 28.9 nM) | 0.2 (≈ 0.413 nM) | 1.2 (≈ 2.48 nM) |  |  |  |
| C[C@@H]1CC[C@H]2[C@@H](C)C(=O)O[C@@H]3O[C@@]4(C)CC[C@@H]1[C@]32OO4 [ARTEMISININ] |  |  |  |  | < 50 | < 50 | < 50 |
| CC1=C[C@H]2O[C@@H]3C[C@H]4OC(=O)/C=C\C=C\[C@H]([C@@H](C)O)OCC/C(C)=C/C(=O)OC[C@@]2(CC1)[C@]4(C)[C@]31CO1 [RORIDIN E] | 0.5 (≈ 0.972 nM) | 0.7 (≈ 1.36 nM) | 0.15 (≈ 0.291 nM) | 0.4 (≈ 0.777 nM) |  |  |  |
